Usually GI50 stands for the concentration giving 50% growth inhibition.

Molecules are shown by their SMILES. The source made the active and inactive calls. The rule behind the calls is not given here.

The values below come from ChEMBL document CHEMBL3351691, “Steroidal alkaloids from the marine sponge Corticium niger that inhibit growth of human colon carcinoma cells” (2014).

For test [1], the system named is COLO 205. As to the kind of experiment: Antiproliferative activity against human COLO205 cells assessed as growth inhibition after 48 hrs by XTT assay. The format is functional, cell-based. The gist of the method: (§1)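 Cells were seeded into 384-well plates (COLO205 at […] cells/well, KM12 at 2.5×10^5 cells/well) and preincubated for 24 h. DMSO samples were diluted 1:25 in medium, then given five 2:1 serial dilutions and tested in duplicate (0.4% final DMSO). Exposure was 48 h at 37 °C. XTT was then added, and formazan was read after 4 h at 450 nm against a 650 nm reference.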
On the technique in general: Tetrazolium assays rely on reduction of a dye to a coloured formazan, in cell work by metabolically active cells.

The nature of test [2]: Antiproliferative activity against human NCI60 cells assessed as growth inhibition after 48 hrs by XTT assay. It counts as functional. The note with it: NCI60, 48 h.
The test system of test [3] is SW-620. As to the kind of experiment: Antiproliferative activity against human SW620 cells assessed as growth inhibition after 48 hrs by XTT assay. The format is functional, cell-based.
In test [4] the test system is HCT-116. As to the kind of experiment: Antiproliferative activity against human HCT116 cells assessed as growth inhibition after 48 hrs by XTT assay. It counts as functional, cell-based.
Test [5] has as its system HT-29. As to the kind of experiment: Antiproliferative activity against human HT-29 cells assessed as growth inhibition after 48 hrs by XTT assay. The format is functional, cell-based.
Test [6] has as its system HCC 2998. The test can be described thus: Antiproliferative activity against human HCC2998 cells assessed as growth inhibition after 48 hrs by XTT assay. The format is functional, cell-based.
In test [7] the test system is KM12. The test can be described thus: Antiproliferative activity against human KM12 cells assessed as growth inhibition after 48 hrs by XTT assay. It counts as functional, cell-based. The gist of the method:
as §1

For test [8], the system named is HCT-15. As to the kind of experiment: Antiproliferative activity against human HCT15 cells assessed as growth inhibition after 48 hrs by XTT assay. The format is functional, cell-based.

For `CC(=O)O[C@H]1[C@H](N)CC[C@]2(C)[C@H]3CC[C@]4(C)[C@@H]([C@H](C)CC5NCCC5=C(C)C)CC[C@H]4C3=CC[C@@H]12` (stereo partly drawn), the “growth inhibition (GI)” value in test [1], in test [3], in test [4], in test [5], in test [6] and in test [7] was “Active” throughout. Moreover, in test [8], the “growth inhibition (GI)” value is “Active”. Besides, the GI50 in test [2] was found to be 2.4 µM.
In the case of `CC(C)=C1CCNC1C[C@@H](C)[C@H]1CC[C@H]2C3=CC[C@H]4C[C@H](N)CC[C@]4(C)[C@H]3CC[C@]12C` (stereo partly drawn), the “growth inhibition (GI)” value in test [1], in test [3], in test [4], in test [5], in test [6] and in test [7] was “Active” throughout. The “growth inhibition (GI)” value in test [8] was “Active”. Moreover, the GI50 in test [2] is 11.5 µM.
For `CC(C)C1CCN(C)C1C[C@@H](C)[C@H]1CC[C@H]2C3=CC[C@H]4[C@H](N)C=CC[C@]4(C)[C@H]3CC[C@]12C` (stereo partly drawn), the “growth inhibition (GI)” value in test [1], in test [3], in test [4], in test [5], in test [6] and in test [7] was “Active” in each case. Also, the “growth inhibition (GI)” value in test [8] is “Active”.
